Source: PubChem BioAssay
PvdQ acylase: P. aeruginosa PvdQ acylase inhibitors, primary screen, biochemical, fluorescence, plate reader and imaging, single point | PvdQ acylase [Pseudomonas aeruginosa LESB58] | purified PvdQ acylase | inhibition, % at 10 µM | 340,000 compounds, 0.063% hits | AID 488965, 2010; in the data active = inhibition above about 30%, passing the limit was not always enough
CHOP inh: inhibitors of CHOP promoter induction, primary screen, cell-based, unfolded protein response, luciferase reporter; 220,000 compounds, 3.8% hits; CHO-K1 CHOP-promoter luciferase, tunicamycin-induced, 15-18 h; inhibition, % at 10 µM;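 active = compounds that reduced the stress-induced luciferase reporter signal by more than about 70% of percent inhibition, limit read from the data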
UPR XBP1 act: activators of adaptive XBP1 UPR arm, primary screen, cell-based, CHO-XBP1 luciferase reporter, luminescence, uHTS; 330,000 compounds, 0.33% hits; activation, % at 20 µM; AID 463104, 2010; IRE1-XBP1 UPR activation; percent of tunicamycin response, DMSO as zero;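 active = versus positive control, 20 µM dose yields 30% or more activation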
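Signal: luciferase luminescence; Assay system: CHO-XBP1 luciferase reporter cells; Amount: one thousand reporter cells per well; Dosing: 20 µM single concentration, DMSO 1%; Benchmarks: high control tunicamycin 10 µg/mL final, low control DMSO vehicle only; Schedule: 6 h compound exposure at 37 °C, 5% CO2; Evaluation: percent activation relative to tunicamycin reference.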
CHOP UPR activ: activators of apoptotic CHOP UPR arm, primary screen, cell-based, CHO-CHOP luciferase reporter, luminescence, uHTS | UPR activation; percent of tunicamycin response over DMSO baseline | activation, % at 10 µM | 330,000 compounds, 0.34% hits | AID 449763, 2010;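 active = at 10 µM dose, activation of 40% or more, normalized to positive control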
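Test system: CHO-CHOP cells, stable luciferase reporter of PERK-eIF2a-CHOP signalling | Quantity: 500 CHO-CHOP cells per well | Buffer or medium: F12 plus 10% serum | Compound dosing: 10 µM single point, 0.5% DMSO | Schedule: 6 h compound treatment, 37 °C | Signal: Luciferase luminescence | Control set: Tunicamycin high control, DMSO low control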
XBP1 UPR conf: IRE1-XBP1 UPR arm activators, confirmation, cell-based, CHO-XBP1 luciferase reporter, luminescence, single concentration | shares compounds with UPR XBP1 act | activation, % at 20 µM | 1,000 compounds, 63% hits | AID 485299, 2010;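 active = reporter signal at least 30% of the positive control's activation in two or more of four replicate wells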
Each line names hits and unclear results; the compound was inactive in the other large screens (follow-up assays come after a bar, where shown). The full list was thinned out, with hits kept by preference.

Cc1cc(-c2c(C(=O)N3CCOCC3)c(C)nn2-c2ccccc2)no1	none
CC(=O)N(c1ccccc1)c1nc(/C=C/C(=O)Nc2c(C)cc(C)cc2C)cs1	none
CC(C)CN=C(NS(=O)(=O)c1ccccc1)C(Cl)(Cl)Cl	UPR XBP1 act 47 | XBP1 UPR conf 60
CCOC(=O)C1=C(O)/C(=C/c2cn(CC(=O)NCC3CCCO3)c3ccccc23)SC1=Nc1ccc(C)cc1 (centres undefined)	UPR XBP1 act 66 (no result: CHOP inh) | XBP1 UPR conf 31
Cc1cccc2cc(C(c3nnnn3Cc3ccccc3)N3CCCc4ccccc43)c(=O)[nH]c12 (centres undefined)	CHOP inh 77, UPR XBP1 act 76 | XBP1 UPR conf 28
Cc1nn2c(-n3ccnc3C)c3c(nc2c1-c1ccccc1)CCC3	none
Cn1cnc2ncnc(Oc3ccc(Br)cc3)c21	none (no result: CHOP inh, UPR XBP1 act, CHOP UPR activ)
COc1ccc2[nH]c3c(c2c1)CCN1C(=O)C(CC(=O)NC/C=C(\C)CCC=C(C)C)C[C@H](C(=O)N2CCOCC2)[C@@]31CCC1CCCC1 (some centres undefined)	UPR XBP1 act 47 (no result: CHOP inh) | XBP1 UPR conf 58
O=C(CSc1ncn[nH]1)Nc1c(F)cc(F)cc1Br	none
O=C1c2ccccc2C(=O)N1CCCOCc1c[nH]c(=O)[nH]c1=O	UPR XBP1 act 32 | XBP1 UPR conf inactive
CC(C)(C)C1(O)CC(C(F)(F)F)=NN1C(=O)Cc1ccc([N+](=O)[O-])cc1 (centres undefined)	none
